In ChEMBL document CHEMBL4622955, “Phenyltriazole-functionalized sulfamate inhibitors targeting tyrosyl- or isoleucyl-tRNA synthetase” (Bioorg Med Chem, 2020):
Calls of active or inactive are those of the source. The calls are words filed in the database; no cut-off is given here.

Assays:
Candida albicans = experiment: Antimicrobial activity against Candida albicans at 64 uM by resazurin dye based assay; assay type: functional, organism-based
[1] = system: Mycobacterium tuberculosis; experiment: Antimicrobial activity against Mycobacterium tuberculosis at 64 uM by resazurin dye based assay; assay type: functional, organism-based
Outline: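 Non-pathogenic Mycobacterium tuberculosis strain, part of a broader antimicrobial panel; compounds tested up to a maximum concentration of 64 μM.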

Escherichia coli = experiment: Antimicrobial activity against Escherichia coli at 64 uM by resazurin dye based assay; assay type: functional, organism-based
Staphylococcus aureus = experiment: Antimicrobial activity against Staphylococcus aureus at 64 uM by resazurin dye based assay; assay type: functional, organism-based
[2] = target: Isoleucine--tRNA ligase (Escherichia coli K-12) (UniProt P00956); experiment: (§1) Inhibition of Escherichia coli BL21(DE3) ileRS overexpressed in Escherichia coli Rosetta2(DE3) assessed as reduction in tRNA aminoacylation at 1 uM preincubated with enzyme and substrate for 10 mins prior to ATP addition using 14C-labeled isoleucine and tRNA as substrate by liquid scintillation counting method
Outline: (§2)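 Radiolabeled aminoacylation with 10 nM IleRS, 25 μM 14C-isoleucine, 500 μM ATP and total E. coli tRNA at 2 mg/mL final. Activity normalized to enzyme without inhibitor. Triplicate measurements.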

[3] = target: T1, Tyrosine--tRNA ligase (Escherichia coli (strain K12)) (UniProt P0AGJ9); experiment: as §1, with “BL21(DE3) TyrRS” for “BL21(DE3) ileRS”, “at 5” for “at 1”, “14C-labeled tyrosine” for “14C-labeled isoleucine”
T1 sequence (whole entry): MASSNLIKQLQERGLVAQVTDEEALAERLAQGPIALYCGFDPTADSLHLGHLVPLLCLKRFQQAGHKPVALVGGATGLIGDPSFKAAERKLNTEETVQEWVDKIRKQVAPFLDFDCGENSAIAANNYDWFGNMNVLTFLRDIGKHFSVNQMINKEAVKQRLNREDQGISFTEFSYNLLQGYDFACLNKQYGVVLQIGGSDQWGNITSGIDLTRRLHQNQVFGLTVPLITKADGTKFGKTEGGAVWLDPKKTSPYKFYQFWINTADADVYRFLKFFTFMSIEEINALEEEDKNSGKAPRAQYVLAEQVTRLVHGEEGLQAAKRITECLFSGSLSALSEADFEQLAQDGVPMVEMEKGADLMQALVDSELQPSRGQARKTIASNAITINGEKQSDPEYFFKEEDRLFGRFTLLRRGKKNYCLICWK
Outline: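 TyrRS counterpart of the radiolabeled aminoacylation assay, with test compounds at 5 μM.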

Isoleucine--tRNA ligase = Isoleucine--tRNA ligase (Escherichia coli K-12, UniProt P00956); experiment: as §1, with “aminoacylation” for “aminoacylation at 1 uM”; conditions: read-out: Ki(app); outline: as §2
[4] = target: Isoleucine--tRNA ligase (Escherichia coli K-12) (UniProt P00956); experiment: as §1, with “at 0.5” for “at 1”; outline: as §2

Isoleucine--tRNA ligase (Escherichia coli K-12), sequence (P00956 whole entry): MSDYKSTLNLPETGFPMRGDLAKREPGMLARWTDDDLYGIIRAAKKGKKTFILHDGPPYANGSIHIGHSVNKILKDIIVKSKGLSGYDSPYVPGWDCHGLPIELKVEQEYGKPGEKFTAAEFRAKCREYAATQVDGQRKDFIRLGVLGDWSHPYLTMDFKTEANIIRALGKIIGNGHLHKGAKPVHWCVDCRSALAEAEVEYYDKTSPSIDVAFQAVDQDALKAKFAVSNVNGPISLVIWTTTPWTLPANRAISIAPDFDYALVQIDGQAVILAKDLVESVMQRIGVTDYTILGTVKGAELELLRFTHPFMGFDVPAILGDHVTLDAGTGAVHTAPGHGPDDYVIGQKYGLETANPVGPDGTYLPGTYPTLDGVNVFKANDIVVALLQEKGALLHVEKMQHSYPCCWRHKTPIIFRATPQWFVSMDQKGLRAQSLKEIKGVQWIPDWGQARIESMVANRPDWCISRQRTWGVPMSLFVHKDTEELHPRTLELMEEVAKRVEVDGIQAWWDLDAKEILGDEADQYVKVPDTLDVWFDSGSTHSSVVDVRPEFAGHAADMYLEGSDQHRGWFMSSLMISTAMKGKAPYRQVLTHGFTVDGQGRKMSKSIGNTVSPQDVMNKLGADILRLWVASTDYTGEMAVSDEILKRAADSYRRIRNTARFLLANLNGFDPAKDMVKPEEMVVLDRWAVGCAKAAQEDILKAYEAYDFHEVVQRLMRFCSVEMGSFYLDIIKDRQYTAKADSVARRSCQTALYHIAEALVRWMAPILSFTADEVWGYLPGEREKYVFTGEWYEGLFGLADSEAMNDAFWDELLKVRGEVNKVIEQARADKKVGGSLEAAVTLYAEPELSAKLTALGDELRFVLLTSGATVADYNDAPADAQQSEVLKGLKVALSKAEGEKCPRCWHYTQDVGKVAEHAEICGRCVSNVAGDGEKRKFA
Isoleucine--tRNA ligase, sequence (P00956 whole entry): as above

| Structure (SMILES) | Activity (Candida albicans) | Activity [1] | Activity (Escherichia coli) | Activity (Staphylococcus aureus) | inhibition [2] | inhibition [3] | Ki (Isoleucine--tRNA ligase) [nM] | inhibition [4] |
| --- | --- | --- | --- | --- | --- | --- | --- | --- |
| CC[C@H](C)[C@H](N)C(=O)NS(=O)(=O)OC[C@H]1OC[C@@H](CCn2cc(-c3ccccc3)nn2)[C@H](O)[C@@H]1O | inactive | inactive | inactive | inactive | Active | – | – | – |
| N[C@@H](Cc1ccc(O)cc1)C(=O)NS(=O)(=O)OC[C@H]1OC[C@@H](CCn2nnc(-c3ccccc3)n2)[C@H](O)[C@@H]1O | inactive | inactive | inactive | inactive | – | inactive | – | – |
| CC[C@H](C)[C@H](N)C(=O)NS(=O)(=O)OC[C@H]1OC[C@@H](CCn2nnc(-c3ccccc3)n2)[C@H](O)[C@@H]1O | inactive | inactive | inactive | inactive | Active | – | – | – |
| N[C@@H](Cc1ccc(O)cc1)C(=O)NS(=O)(=O)OC[C@H]1OC[C@@H](OCCn2cc(-c3ccccc3)nn2)[C@H](O)[C@@H]1O | inactive | inactive | inactive | inactive | – | inactive | – | – |
| CC[C@H](C)[C@H](N)C(=O)NS(=O)(=O)OC[C@H]1OC[C@@H](OCCn2cc(-c3ccccc3)nn2)[C@H](O)[C@@H]1O | inactive | inactive | inactive | inactive | Active | – | 114 | Active |
| N[C@@H](Cc1ccc(O)cc1)C(=O)NS(=O)(=O)OC[C@H]1OC[C@@H](CCn2cc(-c3ccccc3)nn2)[C@H](O)[C@@H]1O | inactive | inactive | inactive | inactive | – | inactive | – | – |
| CC[C@H](C)[C@H](N)C(=O)NS(=O)(=O)OC[C@H]1OC[C@@H](CCCn2cc(-c3ccccc3)nn2)[C@H](O)[C@@H]1O | inactive | inactive | inactive | inactive | Active | – | 88 | Active |
